For data set [1], the target named is T1, C-C chemokine receptor type 2 (Homo sapiens, UniProt P41597). In words: Displacement of [125I]MCP1 from human CCR2 expressed in CHO cells. It is filed as cell-based. The method in brief:
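Competition binding: CHO cells stably expressing human CCR2b (5 × 10⁴) incubated with ¹²⁵I-hMCP-1 (20–50 pM) plus varied unlabeled competitor, 60 min, room temperature, in 50 mM HEPES, 5 mM MgCl₂, 1 mM CaCl₂, pH 7.4. Ended by filtration through polyethyleneimine-soaked GF/B filters, washed with 25 mM HEPES pH 7.5/500 mM NaCl. Values given as IC₅₀ or % inhibition at 1 µM.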

The target in data set [2] is T2, C-C chemokine receptor type 1 (Homo sapiens) (UniProt P32246).
T2 sequence (whole entry): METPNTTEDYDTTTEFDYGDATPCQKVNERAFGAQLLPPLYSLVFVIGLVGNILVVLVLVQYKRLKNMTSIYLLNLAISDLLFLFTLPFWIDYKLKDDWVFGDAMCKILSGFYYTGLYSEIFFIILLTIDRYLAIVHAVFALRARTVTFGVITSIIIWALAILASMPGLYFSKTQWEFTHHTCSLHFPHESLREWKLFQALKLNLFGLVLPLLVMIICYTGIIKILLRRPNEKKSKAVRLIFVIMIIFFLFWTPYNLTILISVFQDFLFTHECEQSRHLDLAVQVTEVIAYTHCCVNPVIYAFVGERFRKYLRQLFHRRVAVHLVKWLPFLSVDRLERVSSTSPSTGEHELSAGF
Put plainly: (§1) Binding affinity to CCR1.

Data set [3] has as its target T3, C-C chemokine receptor type 1 (Homo sapiens, UniProt P32246).
T3 sequence (P32246 whole entry): T2 sequence (whole entry)
The data set is described as §1.

Data set [4] addresses T4, C-C chemokine receptor type 3 (Homo sapiens) (UniProt P51677).
T4 sequence (whole entry): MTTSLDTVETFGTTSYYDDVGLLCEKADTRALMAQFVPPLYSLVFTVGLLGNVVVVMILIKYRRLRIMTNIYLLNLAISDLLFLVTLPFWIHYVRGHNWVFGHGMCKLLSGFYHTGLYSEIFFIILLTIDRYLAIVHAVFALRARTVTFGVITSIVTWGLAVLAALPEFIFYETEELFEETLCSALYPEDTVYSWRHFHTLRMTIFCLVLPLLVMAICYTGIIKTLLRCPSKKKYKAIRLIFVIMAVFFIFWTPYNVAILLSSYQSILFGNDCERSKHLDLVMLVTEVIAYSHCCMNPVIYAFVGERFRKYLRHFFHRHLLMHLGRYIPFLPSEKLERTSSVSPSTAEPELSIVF
Put plainly: (§2) Binding affinity to CCR3.

Data set [5] concerns the target T5, C-C chemokine receptor type 3 (Homo sapiens, UniProt P51677).
T5 sequence (P51677 whole entry): T4 sequence (whole entry)
The data set is described as §2.

For data set [6], the target named is T6, C-C chemokine receptor type 4 (Homo sapiens) (UniProt P51679).
T6 sequence (whole entry): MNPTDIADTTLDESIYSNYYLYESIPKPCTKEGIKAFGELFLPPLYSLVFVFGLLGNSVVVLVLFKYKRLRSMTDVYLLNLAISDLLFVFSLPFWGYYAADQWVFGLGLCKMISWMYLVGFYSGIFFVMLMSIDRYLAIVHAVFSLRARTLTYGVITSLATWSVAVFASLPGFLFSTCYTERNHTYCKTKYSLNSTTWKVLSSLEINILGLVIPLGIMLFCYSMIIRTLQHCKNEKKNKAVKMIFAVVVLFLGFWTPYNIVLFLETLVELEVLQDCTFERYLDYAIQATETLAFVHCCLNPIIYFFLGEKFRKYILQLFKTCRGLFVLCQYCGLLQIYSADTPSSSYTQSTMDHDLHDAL
In words: (§3) Binding affinity to CCR4.

The target in data set [7] is T7, C-C chemokine receptor type 4 (Homo sapiens, UniProt P51679).
T7 sequence (P51679 whole entry): T6 sequence (whole entry)
The description is as §3.

Data set [8] has as its target C-C chemokine receptor type 8 (Homo sapiens, UniProt P51685). In words: Binding affinity to CCR8.
Data set [9] deals with T1, C-C chemokine receptor type 2. Put plainly: Antagonist activity against CCR2 assessed as inhibition of MCP1-induced calcium flux in human monocytes. Format: functional, cell-based.
For data set [10] the target is unchanged. In words: Binding affinity to CCR2 in human monocytes. It is filed as cell-based. The method in brief:
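Competition binding on human monocytes (2 × 10⁵ cells) incubated with ¹²⁵I-hMCP-1 (20–50 pM; 2200 Ci/mmol) and a range of unlabeled competitor concentrations. Buffer: 50 mM HEPES, 5 mM MgCl₂, 1 mM CaCl₂, pH 7.4, for 60 min at room temperature. Stopped by filtration through PEI-presoaked GF/B filters, washed with 25 mM HEPES pH 7.5 / 500 mM NaCl. Reported as IC50.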

The test system of data set [11] is Monocyte. Put plainly: Inhibition of MCP1-induced chemotaxis of human monocytes. It is filed as functional, cell-based. Summed up:
(§4)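 Human monocytes loaded with Calcein-AM in Hanks' buffer with 0.01% BSA, 37 °C, 30 min, then washed and resuspended in phenol red-free RPMI 1640 with 0.01% BSA. Migration toward MCP-1 measured in disposable 96-well chemotaxis plates (5.7 mm diameter wells), 1.5 × 10⁵ cells/well.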

Data set [12] is described as follows: Oral bioavailability in rat. The note with it: in vivo. It is filed as ADME, organism-based.
A short description of data set [13]: Clearance in rat. As to conditions: in vivo. It is filed as ADME, organism-based.
A short description of data set [14]: Half life in rat. Format: ADME, organism-based. The note with it: in vivo.
Data set [15] is described as follows: Portal level in rat at 3 mg/kg, po after 1 hr. Format: ADME, organism-based. Also on record: dose 3 mg/kg, route oral. The note with it: portal vein (blood or plasma not stated), read-out: Activity. The method in brief:
(§5)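 Rats dosed orally at 3 mg/kg; drug levels in portal and systemic blood sampled at several time points to assess first-pass metabolism.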

Another data set deals with Rattus norvegicus. Put plainly: Systemic level in rat at 3 mg/kg, po. It is filed as ADME, organism-based. Also on record: dose 3 mg/kg, route oral. As to conditions: in vivo. The method in brief:
as §5

For another data set, the target named is Substance-P receptor (Homo sapiens, UniProt P25103). In words: Binding affinity to human NK1 receptor.
The target in data set [16] is T8, Neuromedin-K receptor (Homo sapiens) (UniProt P29371).
T8 sequence (whole entry): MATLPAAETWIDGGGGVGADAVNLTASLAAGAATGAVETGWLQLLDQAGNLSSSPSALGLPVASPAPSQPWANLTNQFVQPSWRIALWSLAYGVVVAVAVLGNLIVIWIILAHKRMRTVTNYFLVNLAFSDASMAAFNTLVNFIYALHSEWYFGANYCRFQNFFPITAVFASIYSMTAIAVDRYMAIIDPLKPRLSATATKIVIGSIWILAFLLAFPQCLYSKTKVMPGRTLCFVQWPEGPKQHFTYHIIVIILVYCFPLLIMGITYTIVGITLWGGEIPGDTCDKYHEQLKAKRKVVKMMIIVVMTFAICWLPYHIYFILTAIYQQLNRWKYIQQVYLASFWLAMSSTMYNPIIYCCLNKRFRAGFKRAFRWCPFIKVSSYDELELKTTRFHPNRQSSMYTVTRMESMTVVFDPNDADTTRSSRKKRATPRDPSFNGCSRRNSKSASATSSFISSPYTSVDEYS
In words: (§6) Binding affinity to human NK3 receptor.

The next data set addresses T9, Neuromedin-K receptor (Homo sapiens, UniProt P29371).
T9 sequence (P29371 whole entry): T8 sequence (whole entry)
The data set is described as §6.

The target of data set [17] is T10, Substance-K receptor (Homo sapiens) (UniProt P21452).
T10 sequence (whole entry): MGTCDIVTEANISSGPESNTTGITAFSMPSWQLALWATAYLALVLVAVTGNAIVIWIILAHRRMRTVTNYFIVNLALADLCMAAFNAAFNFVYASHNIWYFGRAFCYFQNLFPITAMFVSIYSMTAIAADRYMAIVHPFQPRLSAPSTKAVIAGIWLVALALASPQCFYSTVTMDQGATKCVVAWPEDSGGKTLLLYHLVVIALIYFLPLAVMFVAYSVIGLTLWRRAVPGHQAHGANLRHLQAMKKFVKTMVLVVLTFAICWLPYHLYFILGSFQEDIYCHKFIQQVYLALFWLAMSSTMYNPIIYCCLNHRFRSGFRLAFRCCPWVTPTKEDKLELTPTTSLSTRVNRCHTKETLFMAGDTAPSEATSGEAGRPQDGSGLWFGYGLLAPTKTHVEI
Put plainly: (§7) Binding affinity to human NK2 receptor.

For another data set, the target named is T11, Substance-K receptor (Homo sapiens, UniProt P21452).
T11 sequence (P21452 whole entry): T10 sequence (whole entry)
The data set is described as §7.

For data set [18], the target named is C-C chemokine receptor type 5 (Homo sapiens, UniProt P51681).
Data set [19] deals with Monocyte. In words: Inhibition of MCP1-induced chemotaxis of human monocytes at 10 uM. Format: functional. Summed up:
as §4

T1 sequence (P41597 whole entry): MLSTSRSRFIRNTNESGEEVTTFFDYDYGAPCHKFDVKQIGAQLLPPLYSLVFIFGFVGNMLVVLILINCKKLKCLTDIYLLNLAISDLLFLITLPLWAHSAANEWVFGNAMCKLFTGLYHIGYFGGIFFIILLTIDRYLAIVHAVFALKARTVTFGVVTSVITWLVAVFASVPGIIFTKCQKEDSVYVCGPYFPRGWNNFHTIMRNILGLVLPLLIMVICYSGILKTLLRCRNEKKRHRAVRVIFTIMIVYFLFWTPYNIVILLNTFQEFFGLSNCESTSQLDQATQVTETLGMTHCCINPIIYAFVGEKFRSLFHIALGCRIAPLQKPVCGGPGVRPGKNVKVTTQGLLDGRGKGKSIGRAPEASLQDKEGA
Substance-P receptor, sequence (P25103 whole entry): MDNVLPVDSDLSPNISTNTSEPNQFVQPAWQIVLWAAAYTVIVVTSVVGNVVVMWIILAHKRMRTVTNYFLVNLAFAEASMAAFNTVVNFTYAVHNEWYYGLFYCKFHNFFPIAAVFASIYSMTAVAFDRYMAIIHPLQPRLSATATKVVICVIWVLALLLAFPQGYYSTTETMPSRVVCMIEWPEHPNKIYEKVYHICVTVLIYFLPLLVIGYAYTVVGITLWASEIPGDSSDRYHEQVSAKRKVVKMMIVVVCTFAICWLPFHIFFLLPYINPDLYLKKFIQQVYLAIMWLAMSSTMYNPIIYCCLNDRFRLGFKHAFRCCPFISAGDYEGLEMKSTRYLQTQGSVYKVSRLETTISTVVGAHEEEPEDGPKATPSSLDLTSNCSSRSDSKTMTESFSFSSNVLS
C-C chemokine receptor type 8, sequence (P51685 whole entry): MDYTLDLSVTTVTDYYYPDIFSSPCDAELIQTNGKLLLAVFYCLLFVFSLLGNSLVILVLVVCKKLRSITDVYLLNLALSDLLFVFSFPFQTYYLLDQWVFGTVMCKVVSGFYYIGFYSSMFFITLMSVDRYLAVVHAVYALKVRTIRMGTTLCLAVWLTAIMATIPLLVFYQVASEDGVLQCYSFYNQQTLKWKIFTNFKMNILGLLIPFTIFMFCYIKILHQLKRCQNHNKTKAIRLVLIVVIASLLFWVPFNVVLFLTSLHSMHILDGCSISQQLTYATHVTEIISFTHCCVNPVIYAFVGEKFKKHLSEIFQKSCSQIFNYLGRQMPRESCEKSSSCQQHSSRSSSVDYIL
C-C chemokine receptor type 5, sequence (P51681 whole entry): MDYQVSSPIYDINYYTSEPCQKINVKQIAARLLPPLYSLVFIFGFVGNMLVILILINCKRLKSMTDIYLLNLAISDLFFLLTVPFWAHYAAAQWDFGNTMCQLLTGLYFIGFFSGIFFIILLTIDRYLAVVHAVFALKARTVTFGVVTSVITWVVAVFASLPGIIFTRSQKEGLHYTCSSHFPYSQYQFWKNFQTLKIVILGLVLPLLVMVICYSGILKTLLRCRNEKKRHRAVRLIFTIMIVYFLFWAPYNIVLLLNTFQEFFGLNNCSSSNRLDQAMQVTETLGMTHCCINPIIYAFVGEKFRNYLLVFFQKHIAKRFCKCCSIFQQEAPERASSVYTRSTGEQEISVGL

On to `O=C(NCc1cc(C(F)(F)F)cc(C(F)(F)F)c1)[C@@H](NCCN1CCCCC1)c1ccsc1`, for which the IC50 in data set [1] was 39 nM; in data set [3] it was above 1000 nM; in data set [5], above 1000 nM; in data set [7], above 2000 nM; in data set [8], above 1000 nM; in [9], 50 nM. Moreover, the half-inhibitory concentration (IC50) in data set [10] was 30 nM; in the data set with Monocyte [11], 9.6 nM; on Substance-P receptor, above 100 nM; on Neuromedin-K receptor, above 1000 nM; on Substance-K receptor, above 1000 nM; in data set [18], above 1000 nM. Also, the Activity in [2] was -19%; in [4] it was 2%; in data set [6], 6%; in data set [8], 15%; in the data set with Rattus norvegicus, below 20 ng/mL; on Substance-P receptor it was 31%. The Activity amounted to 10% in data set [16] and 20% in [17]. In data set [12], the bioavailability turned out to be 4.5%. Besides, the clearance in data set [13] was 80 mL/min/kg. In [14], this compound gave a half-life of 1.8 h. Further, the concentration at 1 h in [15] is above 300 ng/mL.

Turning to `CN(CCN1CCCCC1)c1ccc(-c2nc3cc(Cl)c(Cl)cc3[nH]2)cc1`, the inhibition at 10 µM with Monocyte [19] is 100%.

Source of the values: ChEMBL document CHEMBL1138921, “Discovery of 3,5-bis(trifluoromethyl)benzyl L-arylglycinamide based potent CCR2 antagonists” (Bioorg Med Chem Lett, 2006).
